NTR1 agonist = NTR1 (human) agonism; activation, % at 20 µM; P30989; NTR1-U2OS beta-arrestin-GFP spot imaging, agonist mode; 0.17% of 330,000 active;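 active = activation at or above 40% of the spot to cytoplasm intensity ratio, with at least 20 cells analyzed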;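 also: 0% = DMSO without peptide and 100% = 100 nM NTR1 peptide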
Beta2AR agonist = activates human beta-2 adrenergic receptor causing internalization | P07550 | Am2.2-beta2AR cells, FAP receptor internalization, flow cytometry | AID 504454 | response, % (test concentration not listed) | 0.43% of 340,000 active;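 active = response above a set limit, near 3 SD of response in nonfluorescent compounds, cut at about 42% in these data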
Target sequence (P07550 whole entry, looked up): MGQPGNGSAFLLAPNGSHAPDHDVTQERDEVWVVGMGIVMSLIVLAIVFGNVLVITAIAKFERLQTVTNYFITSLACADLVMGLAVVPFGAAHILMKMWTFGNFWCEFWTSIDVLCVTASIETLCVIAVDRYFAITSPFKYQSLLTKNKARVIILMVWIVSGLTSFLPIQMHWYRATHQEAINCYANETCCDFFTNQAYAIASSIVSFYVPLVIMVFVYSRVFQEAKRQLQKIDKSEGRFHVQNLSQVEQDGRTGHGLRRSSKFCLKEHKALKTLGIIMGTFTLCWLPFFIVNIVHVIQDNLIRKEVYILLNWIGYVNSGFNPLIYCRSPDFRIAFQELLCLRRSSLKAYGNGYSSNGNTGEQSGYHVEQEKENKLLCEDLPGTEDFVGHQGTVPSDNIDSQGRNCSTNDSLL
Hep lipid drop = modulators of hepatic lipid droplet formation; 0.4% of 240,000 active; inhibition, % at 6.5 µM; AML12 mouse hepatocytes, oleate lipid droplets, BODIPY imaging;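 active = lipid droplet intensity inhibited by at least 50%, with more than 500 cells counted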
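Test system: AML12 hepatocytes (mouse); reagent: oleate loading, 100 µM; dosing: one dose, 6.5 µM compound; incubation: overnight exposure; signal: fluorescence imaging, 20x objective, two fields per well; read-out basis: % inhibition of corrected integrated BODIPY droplet signal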
GRK2 inh = human GRK2 inhibition via aptamer displacement. 0.59% of 330,000 active. inhibition of aptamer binding, % at 10 µM. P25098. bead flow cytometry, FAM-aptamer displacement from GRK2. AID 488847;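 active = inhibition of aptamer binding above 40%, roughly 3 SD of noise, on plates passing a quality check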;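 also: median bead fluorescence of bound FAM aptamer so fluorescent compounds give negative values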
Arrestin-AP2 inh = inhibitors of human beta-arrestin and AP2 interaction | inhibition, % at 10 µM | AID 504490 | 0.31% of 340,000 active | FITC-arrestin peptide / GST-AP2 beads, flow cytometry; AP2 beta2 appendage carries R879A mutation;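 active = inhibition above a set limit, near 3 SD of compounds lacking own fluorescence, cut at about 54% in these data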;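 also: plate controls were DMSO wells for no effect and 5 µM unlabelled arrestin peptide for full effect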
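Assay system: GST-AP2 R879A bound to glutathione beads, E. coli-expressed; Medium: PBS with 0.05% Tween 20 and 0.1% BSA; Also added: fluorescein-tagged arrestin peptide at 50 nM final; Timing: 12 min plus 1 h, RT; Measured by: flow cytometry, FL1 (488/535 nm); Evaluation: percent drop in bead-associated FITC signal.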
TAG inh = reduces triacylglycerol accumulation in H9c2 cells; inhibition, % at 12.5 µM; 0.66% of 230,000 active; Nile Red lipid (TAG) fluorescence; cells loaded with 200 µM oleic acid;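 active = pattern-corrected inhibition of lipid staining of at least 50% with the nuclear-stain viability signal not falling by more than 50%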;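 also: 0% = DMSO wells and 100% = triacsin C control wells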
TAG conf = triacylglycerol accumulation inhibition, confirmation; 71% of 990 active; H9c2 lipid accumulation, Nile Red fluorescence; cells loaded with 200 µM oleic acid; inhibition, % at 12.5 µM; shares compounds with TAG inh; AID 651629;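 active = mean inhibition across replicates of 40% or more; inactive = mean inhibition below 40%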;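 also: plate controls were DMSO only wells for no effect and Triacsin C treated wells for full effect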
The depositor's hits bear a star; / = no result shown. In the library only some 2% were active in any assay of this set; here they are far more common.

SMILES	NTR1 agonist	Beta2AR agonist	Hep lipid drop	GRK2 inh	Arrestin-AP2 inh	TAG inh	TAG conf
COc1ccc(-c2cc(CNc3nc(NC(C)C)nc4cc(-c5ccccc5)sc34)on2)cc1	/	/	/	/	/	96*	79*
CN1N=C(N)c2cn(C3OC(COP(=O)(O)O)C(O)C3O)c3ncnc1c23 (configuration not stated)	/	-2	/	/	28	52*	64*
COc1ccc(Cn2c(O)c(C=Nc3ccc(O)cc3)c3ccccc3c2=O)cc1	34	0	22	3	7	/	/
CN(Cc1ccccc1)S(=O)(=O)c1cccc(C(=O)O)c1	1	-3	1	0	-2	6	/
O=[N+]([O-])c1cc(S(=O)(=O)Nc2cccc(Cl)c2)ccc1N/N=C/c1ccc(N2CCOCC2)cc1	2	2	0	0	3	80*	79*
CCN(CC)CCNc1nc(-n2nc(C)cc2C)nc2sc3c(c12)CC(C)(C)OC3	0	19	25	/	-4	55*	56*
CCCn1cc(SCC(=O)NCC2CCCO2)c2ccccc21 (configuration not stated)	-2	-6	-12	3	-1	-68	/
CCn1c(NC(=S)Nc2ccccc2)nc2ccccc21	2	6	/	0	24	34	/
COc1ccc(N2CC(NS(=O)(=O)c3ccc(F)cc3)CC2=O)cc1 (configuration not stated)	-1	3	/	2	20	3	/
COCCN1Cc2cccc(C(=O)Nc3cccc(-c4nc5ccccc5[nH]4)c3)c2C1=O	9	15	39	0	-15	80*	89*
Cc1ccccc1NC(=O)c1cccc(NC(=O)c2ccco2)c1	0	-3	0	1	-11	15	/
COc1cc(C(CCN2CCCC(C)C2)c2c(OC)cc(OC)c3c(-c4ccccc4)cc(=O)oc23)cc(OC)c1OC (configuration not stated)	23	8	22	/	-3	74*	78*
CCOc1ccccc1C1C2=C(COC2=O)Nc2cc3c(cc21)OCO3 (configuration not stated)	2	20	4	2	0	53*	53*
Cc1cc(N)nc2nc(C(F)(F)F)nn12	4	-1	-8	0	29	4	/
Cc1ccsc1CNCc1cc(Cl)ccc1O	-4	0	/	4	29	0	/
COc1ccc(-n2c(=O)c3ccccc3n(CC(=O)Nc3ccccc3OC)c2=O)cc1	-1	1	-5	0	1	15	/
CCOC(=O)c1cc(-c2ccccc2)sc1NC(=O)C(C)N1C(=O)NC(C)(c2ccc(Cl)cc2)C1=O (configuration not stated)	1	-10	16	4	-6	76*	76*
Nc1ccc(C(=O)N/N=C/c2cn(Cc3ccc(F)cc3)c3ccccc23)cc1	3	2	-34	0	27	-72	/
CCOC(=O)[C@H]1[C@H]2COc3ccc(Cl)cc3[C@@H]2N2C(=O)c3cc(OC)ccc3NC(=O)[C@@]12C	2	0	/	/	33	58*	41*
Cc1ccc(NC(=O)c2cc3ccccc3oc2=O)cc1S(=O)(=O)N(C)C	-1	-7	1	1	18	/	/
CCc1c(C2(O)CCCCC2)[nH]c2cnccc12	2	3	/	0	25	51*	13
COc1ccc(NS(=O)(=O)c2cccc(C(=O)NCc3ccccc3CN3CCCC3)c2)cc1	-2	15	/	0	0	10	/
CN(C)CCCn1c(=O)n(C2CCCCC2)c(=O)c2c3c(sc21)CCCCC3	15	2	/	0	19	59*	72*
Cn1c(SCc2ccccc2)nc2c1c(=O)[nH]c(=O)n2C	-1	7	-20	4	5	/	/
NCCC(=O)N1c2ccccc2Sc2ccc(Cl)cc21	0	4	-3	2	8	68*	40
CC(C)c1ccc2c(c1)C(c1ccc(N3CCOCC3)cc1)=NNC(c1cccs1)=N2	3	-13	/	0	-2	52*	29
